Test results taken from ChEMBL document CHEMBL5038590, “Discovery of G Protein-Biased Ligands against 5-HT7R” (J Med Chem, 2021).

Columns and labels:
Mus musculus [1] = assay: Effect on wild type mouse assessed as time taken for duration of self grooming at 30 mg/kg, ip after 30 mins under 40 lux lighting (reference value: 43.7 +/- 10.8 sec); format: functional; conditions: 0.5 h
Mus musculus [2] = assay: Effect on shank3-/- mouse model of autism spectrum disorder assessed as time taken for duration of self grooming at 30 mg/kg, ip after 30 mins under 40 lux lighting (reference value: 224 +/- 47.4 sec); format: functional; conditions: 0.5 h
[3] = target: T1, 5-hydroxytryptamine receptor 7 (Homo sapiens, UniProt P34969); assay: Displacement of [3H] D-lysergic acid diethylamide from 5-HT7R (unknown origin) transfected in HEK293 cells incubated for 1.5 hrs by microbeta scintillation counter analysis; format: cell-based
[4] = target: T1, 5-hydroxytryptamine receptor 7; assay: Agonist activity at 5-HT7R (unknown origin) transfected in HEK293 cells expressing tTA-dependent luciferase reporter and beta arrestin 2-TEV fusion gene assessed as beta arrestin recruitment incubated for 22 hrs by Tango assay; format: functional, cell-based
[5] = target: T2, 5-hydroxytryptamine receptor 1A (Homo sapiens, UniProt P08908); assay: Binding affinity to 5-HT1AR (unknown origin)
T2 sequence (P08908 whole entry): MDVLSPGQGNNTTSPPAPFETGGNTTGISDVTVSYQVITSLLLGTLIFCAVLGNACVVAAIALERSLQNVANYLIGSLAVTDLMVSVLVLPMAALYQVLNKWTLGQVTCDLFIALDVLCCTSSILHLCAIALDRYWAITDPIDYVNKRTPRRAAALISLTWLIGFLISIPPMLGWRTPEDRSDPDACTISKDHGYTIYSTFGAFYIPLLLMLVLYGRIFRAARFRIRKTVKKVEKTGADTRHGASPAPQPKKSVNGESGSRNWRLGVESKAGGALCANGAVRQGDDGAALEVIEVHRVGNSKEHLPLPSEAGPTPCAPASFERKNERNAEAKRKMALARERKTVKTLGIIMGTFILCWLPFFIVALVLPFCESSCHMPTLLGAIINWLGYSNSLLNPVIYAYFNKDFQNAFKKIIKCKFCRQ
In short: (§1)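 Run by the NIMH Psychoactive Drug Screening Program as competition radioligand binding on crude membranes of cells expressing the recombinant receptor. Eleven dilutions (0.05 nM–50 μM, prepared at 5× assay concentration) were made in 50 mM Tris-HCl, 10 mM MgCl₂, 1 mM EDTA, pH 7.4. Incubation was 1.5 h at rt in the dark, followed by GF/B filtration (0.3% PEI) and scintillation counting. IC₅₀ was converted to Ki; at least triplicate.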

[6] = target: 5-hydroxytryptamine receptor 1B (Homo sapiens, UniProt P28222); assay: Binding affinity to 5-HT1BR (unknown origin); in short: as §1
[7] = target: 5-hydroxytryptamine receptor 1D (Homo sapiens, UniProt P28221); assay: Binding affinity to 5-HT1DR (unknown origin); in short: as §1
[8] = target: 5-hydroxytryptamine receptor 1E (Homo sapiens, UniProt P28566); assay: Binding affinity to 5-HT1ER (unknown origin); in short: as §1
[9] = target: 5-hydroxytryptamine receptor 2A (Homo sapiens, UniProt P28223); assay: Binding affinity to 5-HT2AR (unknown origin); in short: as §1
[10] = target: 5-hydroxytryptamine receptor 2B (Homo sapiens, UniProt P41595); assay: Binding affinity to 5-HT2BR (unknown origin); in short: as §1
[11] = target: T3, 5-hydroxytryptamine receptor 2C (Homo sapiens, UniProt P28335); assay: Binding affinity to 5-HT2CR (unknown origin); in short: as §1
T3 sequence (P28335 whole entry): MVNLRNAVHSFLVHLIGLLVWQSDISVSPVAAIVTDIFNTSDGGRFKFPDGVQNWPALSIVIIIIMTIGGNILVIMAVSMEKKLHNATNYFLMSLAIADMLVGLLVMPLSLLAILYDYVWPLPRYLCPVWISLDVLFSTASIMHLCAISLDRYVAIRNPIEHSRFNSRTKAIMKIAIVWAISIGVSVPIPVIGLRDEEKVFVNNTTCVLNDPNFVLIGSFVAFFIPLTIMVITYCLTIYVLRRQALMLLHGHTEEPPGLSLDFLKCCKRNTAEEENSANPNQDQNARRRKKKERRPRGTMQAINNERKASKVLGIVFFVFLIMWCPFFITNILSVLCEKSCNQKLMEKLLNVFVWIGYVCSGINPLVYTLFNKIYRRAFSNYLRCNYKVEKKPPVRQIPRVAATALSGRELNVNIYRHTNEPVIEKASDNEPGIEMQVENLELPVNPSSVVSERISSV

[12] = target: T4, 5-hydroxytryptamine receptor 3A (Homo sapiens, UniProt P46098); assay: Binding affinity to 5-HT3R (unknown origin); in short: as §1
T4 sequence (P46098 whole entry): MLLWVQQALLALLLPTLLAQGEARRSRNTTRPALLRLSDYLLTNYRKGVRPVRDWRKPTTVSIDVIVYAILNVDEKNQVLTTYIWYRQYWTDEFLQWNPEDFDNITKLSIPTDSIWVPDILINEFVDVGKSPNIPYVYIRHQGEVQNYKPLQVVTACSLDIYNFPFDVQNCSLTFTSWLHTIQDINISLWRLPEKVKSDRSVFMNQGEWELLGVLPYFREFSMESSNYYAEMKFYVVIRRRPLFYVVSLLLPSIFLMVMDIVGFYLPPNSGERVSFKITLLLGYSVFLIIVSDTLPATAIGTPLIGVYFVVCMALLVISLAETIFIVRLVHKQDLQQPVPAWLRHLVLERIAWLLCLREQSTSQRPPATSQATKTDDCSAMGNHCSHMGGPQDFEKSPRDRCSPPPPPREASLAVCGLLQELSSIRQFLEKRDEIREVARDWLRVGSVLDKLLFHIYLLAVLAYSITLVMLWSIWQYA

[13] = target: 5-hydroxytryptamine receptor 5A (Homo sapiens, UniProt P47898); assay: Binding affinity to 5-HT5AR (unknown origin); in short: as §1
[14] = target: 5-hydroxytryptamine receptor 6 (Homo sapiens, UniProt P50406); assay: Binding affinity to 5-HT6R (unknown origin); in short: as §1
[15] = target: T1, 5-hydroxytryptamine receptor 7

Chain of 5-hydroxytryptamine receptor 5A (P47898 whole entry): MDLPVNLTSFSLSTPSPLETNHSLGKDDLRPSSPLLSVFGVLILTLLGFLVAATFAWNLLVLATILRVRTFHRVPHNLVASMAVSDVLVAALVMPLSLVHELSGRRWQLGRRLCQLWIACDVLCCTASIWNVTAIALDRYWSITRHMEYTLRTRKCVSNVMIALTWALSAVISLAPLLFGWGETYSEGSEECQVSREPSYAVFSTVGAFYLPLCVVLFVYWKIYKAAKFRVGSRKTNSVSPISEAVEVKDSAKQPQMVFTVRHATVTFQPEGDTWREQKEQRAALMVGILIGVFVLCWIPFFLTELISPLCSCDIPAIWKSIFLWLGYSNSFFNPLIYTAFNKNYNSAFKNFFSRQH
Chain of 5-hydroxytryptamine receptor 1B (P28222 whole entry): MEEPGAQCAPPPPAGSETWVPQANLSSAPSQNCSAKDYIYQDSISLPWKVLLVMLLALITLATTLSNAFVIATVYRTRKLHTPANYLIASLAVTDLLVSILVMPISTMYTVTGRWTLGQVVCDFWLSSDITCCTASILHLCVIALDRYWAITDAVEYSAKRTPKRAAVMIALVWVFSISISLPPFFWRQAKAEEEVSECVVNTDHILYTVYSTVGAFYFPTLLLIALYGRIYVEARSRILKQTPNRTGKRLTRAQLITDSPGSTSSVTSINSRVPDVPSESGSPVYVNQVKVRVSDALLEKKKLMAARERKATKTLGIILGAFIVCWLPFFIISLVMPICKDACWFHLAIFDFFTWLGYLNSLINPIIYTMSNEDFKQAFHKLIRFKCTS
Chain of 5-hydroxytryptamine receptor 2B (P41595 whole entry): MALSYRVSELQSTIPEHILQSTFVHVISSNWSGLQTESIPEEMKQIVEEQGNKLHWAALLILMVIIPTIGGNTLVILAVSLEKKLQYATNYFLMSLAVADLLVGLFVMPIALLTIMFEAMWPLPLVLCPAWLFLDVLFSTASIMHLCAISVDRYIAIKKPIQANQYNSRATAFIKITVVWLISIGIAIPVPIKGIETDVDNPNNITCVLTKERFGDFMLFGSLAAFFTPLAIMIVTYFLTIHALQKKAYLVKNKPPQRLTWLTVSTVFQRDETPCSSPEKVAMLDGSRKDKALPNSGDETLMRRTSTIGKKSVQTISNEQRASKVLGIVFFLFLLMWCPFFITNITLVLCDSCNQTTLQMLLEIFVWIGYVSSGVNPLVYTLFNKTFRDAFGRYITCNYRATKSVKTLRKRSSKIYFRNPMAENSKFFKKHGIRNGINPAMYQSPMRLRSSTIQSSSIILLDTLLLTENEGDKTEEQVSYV
Chain of 5-hydroxytryptamine receptor 1E (P28566 whole entry): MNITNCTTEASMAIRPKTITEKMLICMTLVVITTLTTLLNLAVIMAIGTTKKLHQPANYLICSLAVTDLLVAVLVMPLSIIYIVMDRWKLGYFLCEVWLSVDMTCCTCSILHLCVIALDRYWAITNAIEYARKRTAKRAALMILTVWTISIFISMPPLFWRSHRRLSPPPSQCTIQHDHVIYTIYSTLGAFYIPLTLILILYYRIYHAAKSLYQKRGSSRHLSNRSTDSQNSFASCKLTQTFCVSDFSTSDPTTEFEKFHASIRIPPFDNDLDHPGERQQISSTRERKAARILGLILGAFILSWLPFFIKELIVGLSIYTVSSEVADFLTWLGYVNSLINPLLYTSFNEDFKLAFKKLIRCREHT
Chain of 5-hydroxytryptamine receptor 2A (P28223 whole entry): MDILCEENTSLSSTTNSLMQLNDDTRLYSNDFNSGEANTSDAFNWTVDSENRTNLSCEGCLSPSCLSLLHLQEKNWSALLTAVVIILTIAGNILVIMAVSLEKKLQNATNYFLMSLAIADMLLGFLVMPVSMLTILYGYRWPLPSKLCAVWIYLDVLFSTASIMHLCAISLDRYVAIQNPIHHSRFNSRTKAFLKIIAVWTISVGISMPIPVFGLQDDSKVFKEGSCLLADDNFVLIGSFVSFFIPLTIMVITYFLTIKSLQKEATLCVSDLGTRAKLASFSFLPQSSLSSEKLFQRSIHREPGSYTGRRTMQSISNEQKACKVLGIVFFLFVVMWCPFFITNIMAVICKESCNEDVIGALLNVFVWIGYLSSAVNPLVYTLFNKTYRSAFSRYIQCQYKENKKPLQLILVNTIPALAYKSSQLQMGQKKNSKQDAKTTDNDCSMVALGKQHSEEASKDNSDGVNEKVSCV
Chain of 5-hydroxytryptamine receptor 1D (P28221 whole entry): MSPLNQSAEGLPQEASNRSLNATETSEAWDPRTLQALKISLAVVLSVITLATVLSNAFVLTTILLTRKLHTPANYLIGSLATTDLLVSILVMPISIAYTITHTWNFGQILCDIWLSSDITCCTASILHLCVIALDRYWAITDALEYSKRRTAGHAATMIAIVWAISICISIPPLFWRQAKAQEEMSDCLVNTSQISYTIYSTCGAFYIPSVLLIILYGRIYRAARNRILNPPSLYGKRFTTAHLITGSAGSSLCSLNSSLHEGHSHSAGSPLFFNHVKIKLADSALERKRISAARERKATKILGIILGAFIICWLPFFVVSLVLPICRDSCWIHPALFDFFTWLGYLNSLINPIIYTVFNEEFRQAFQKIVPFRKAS
Chain of 5-hydroxytryptamine receptor 6 (P50406 whole entry): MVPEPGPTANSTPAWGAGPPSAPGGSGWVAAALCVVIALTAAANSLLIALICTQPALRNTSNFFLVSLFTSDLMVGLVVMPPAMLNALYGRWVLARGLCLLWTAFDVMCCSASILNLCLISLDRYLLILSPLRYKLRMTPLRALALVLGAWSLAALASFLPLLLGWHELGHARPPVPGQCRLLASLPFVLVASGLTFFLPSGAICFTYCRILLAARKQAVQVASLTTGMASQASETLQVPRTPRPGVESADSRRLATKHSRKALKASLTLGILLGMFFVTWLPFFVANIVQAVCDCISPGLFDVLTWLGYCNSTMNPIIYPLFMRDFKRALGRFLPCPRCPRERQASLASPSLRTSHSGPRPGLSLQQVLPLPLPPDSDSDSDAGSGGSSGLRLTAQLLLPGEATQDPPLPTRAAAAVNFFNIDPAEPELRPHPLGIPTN
T1 sequence (P34969 whole entry, the tested form may be a part): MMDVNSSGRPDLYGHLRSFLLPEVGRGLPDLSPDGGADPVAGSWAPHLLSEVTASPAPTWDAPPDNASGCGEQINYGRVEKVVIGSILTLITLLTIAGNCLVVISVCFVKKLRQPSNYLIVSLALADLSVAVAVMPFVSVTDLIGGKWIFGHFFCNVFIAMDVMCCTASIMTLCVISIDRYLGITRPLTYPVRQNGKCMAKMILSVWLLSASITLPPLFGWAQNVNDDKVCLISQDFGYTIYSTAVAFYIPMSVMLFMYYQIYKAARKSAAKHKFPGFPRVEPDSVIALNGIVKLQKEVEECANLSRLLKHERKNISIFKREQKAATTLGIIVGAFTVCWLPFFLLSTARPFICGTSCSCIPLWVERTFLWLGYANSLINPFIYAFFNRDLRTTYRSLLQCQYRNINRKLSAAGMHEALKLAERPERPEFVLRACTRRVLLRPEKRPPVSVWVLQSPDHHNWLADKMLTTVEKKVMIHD

CC1CCN(CC[C@H]2CCCN2S(=O)(=O)c2cccc(O)c2)CC1
Time (Mus musculus [1]): 29.3 s
Time (Mus musculus [2]): 181 s

COc1ccccc1-c1cc(CN(C)C)ccc1Cl
Ki ([3]; read-out: pKi (converted)): 20 nM
EC50 ([4]; read-out: EC50): 480 nM
Ki [5]: 2100 nM
Ki [6]: 830 nM
Ki [7]: 1300 nM
Ki [8]: 4100 nM
Ki [9]: 360 nM
Ki [10]: 11 nM
Ki [11]: 270 nM
Ki [12]: 1000 nM
Ki [13]: 220 nM
Ki [14]: 440 nM
EC50 [15]: 1100 nM

CNCc1ccc(Cl)c(-c2ccccc2OC)c1
EC50 ([4]; read-out: EC50): 150 nM
Ki [5]: 1700 nM
Ki [6]: 1200 nM
Ki [7]: 1200 nM
Ki [8]: 2400 nM
Ki [9]: 380 nM
Ki [10]: 13 nM
Ki [11]: 200 nM
Ki [12]: > 10000 nM
Ki [13]: 420 nM
Ki [14]: 1300 nM
EC50 [15]: 460 nM

Cc1nn(C)c(C)c1-c1cccc(CCN(C)C)c1
Ki ([3]; read-out: Ki): 1.3 nM
EC50 ([4]; read-out: EC50): 21 nM
EC50 [15]: 83 nM

CCN(CC)Cc1ccc(Cl)c(-c2ccccc2OC)c1
Ki ([3]; read-out: Ki): 110 nM
EC50 ([4]; hek293): Not Active
Ki [5]: 1700 nM
Ki [6]: > 10000 nM
Ki [7]: > 10000 nM
Ki [8]: > 10000 nM
Ki [9]: > 10000 nM
Ki [10]: 67 nM
Ki [11]: 820 nM
Ki [12]: > 10000 nM
Ki [13]: 230 nM
Ki [14]: 2000 nM

COc1ccccc1-c1cc(CCN(C)C)ccc1Cl
Ki ([3]; read-out: Ki): 2.5 nM
EC50 ([4]; read-out: EC50): 56 nM
Ki [5]: 280 nM
Ki [6]: 74 nM
Ki [7]: 86 nM
Ki [8]: 2200 nM
Ki [9]: 250 nM
Ki [10]: 280 nM
Ki [11]: > 10000 nM
Ki [12]: > 10000 nM
Ki [13]: 380 nM
Ki [14]: 1000 nM
EC50 [15]: 84 nM

CCNCc1ccc(Cl)c(-c2ccccc2OC)c1
Ki [5]: 840 nM
Ki [6]: 210 nM
Ki [7]: 220 nM
Ki [8]: > 10000 nM
Ki [9]: 910 nM
Ki [10]: 19 nM
Ki [11]: 45 nM
Ki [12]: > 10000 nM
Ki [13]: 1800 nM
Ki [14]: 1400 nM

COc1ccccc1-c1cc(C2CCNC2)ccc1Cl (stereo not given)
Ki [5]: 96 nM
Ki [6]: 410 nM
Ki [7]: 3.4 nM
Ki [8]: 770 nM
Ki [9]: 340 nM
Ki [10]: 50 nM
Ki [11]: > 10000 nM
Ki [12]: 590 nM
Ki [13]: 970 nM
Ki [14]: 400 nM
